As a reminder, the IC50 is the point on the concentration scale where inhibition reaches its midpoint. A low value points to inhibition by little substance.

The values that follow come from ChEMBL document CHEMBL1153311, “Inhibitory activity of prostaglandin E2 production by the synthetic 2'-hydroxychalcone analogues: Synthesis and SAR study” (Bioorg Med Chem Lett, 2009).

The subject of one test is RAW264.7. Briefly: Cytotoxicity against mouse RAW264.7 cells assessed as cell viability at 10 uM by MTT assay. It is filed as functional. The settings on record: read-out: Activity. An outline of the steps:
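RAW 264.7 mouse macrophage-like cells tested with or without LPS; viability read by MTT assay and reported as percent cell […]; values are the mean of three experiments.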
A general note: Formazan colour is commonly taken as a measure of viable cells.

Test [1] concerns the target T1, Prostaglandin G/H synthase 2 (Mus musculus, UniProt Q05769).
T1 sequence (Q05769 whole entry): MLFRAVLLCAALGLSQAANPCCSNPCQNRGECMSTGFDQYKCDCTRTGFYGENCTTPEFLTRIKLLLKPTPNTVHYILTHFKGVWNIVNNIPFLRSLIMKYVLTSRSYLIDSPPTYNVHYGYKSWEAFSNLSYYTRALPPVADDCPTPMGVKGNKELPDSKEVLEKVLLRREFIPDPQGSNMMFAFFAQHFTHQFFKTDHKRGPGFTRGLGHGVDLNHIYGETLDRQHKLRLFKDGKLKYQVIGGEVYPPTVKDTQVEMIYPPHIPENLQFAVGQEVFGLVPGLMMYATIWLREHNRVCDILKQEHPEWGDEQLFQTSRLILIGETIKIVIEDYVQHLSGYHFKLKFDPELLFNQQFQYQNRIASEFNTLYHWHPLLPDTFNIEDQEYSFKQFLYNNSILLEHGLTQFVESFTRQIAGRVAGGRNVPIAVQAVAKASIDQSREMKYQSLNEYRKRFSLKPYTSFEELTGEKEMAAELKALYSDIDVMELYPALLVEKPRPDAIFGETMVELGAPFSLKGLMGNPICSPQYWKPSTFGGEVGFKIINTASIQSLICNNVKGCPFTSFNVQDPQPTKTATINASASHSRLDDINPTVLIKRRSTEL
Briefly: Inhibition of COX2-mediated PGE2 production in LPS-stimulated mouse RAW264.7 cells by enzyme immunoassay.

For test [2], the target named is T2, Prostaglandin G/H synthase 2 (Homo sapiens, UniProt P35354).
T2 sequence (P35354 whole entry): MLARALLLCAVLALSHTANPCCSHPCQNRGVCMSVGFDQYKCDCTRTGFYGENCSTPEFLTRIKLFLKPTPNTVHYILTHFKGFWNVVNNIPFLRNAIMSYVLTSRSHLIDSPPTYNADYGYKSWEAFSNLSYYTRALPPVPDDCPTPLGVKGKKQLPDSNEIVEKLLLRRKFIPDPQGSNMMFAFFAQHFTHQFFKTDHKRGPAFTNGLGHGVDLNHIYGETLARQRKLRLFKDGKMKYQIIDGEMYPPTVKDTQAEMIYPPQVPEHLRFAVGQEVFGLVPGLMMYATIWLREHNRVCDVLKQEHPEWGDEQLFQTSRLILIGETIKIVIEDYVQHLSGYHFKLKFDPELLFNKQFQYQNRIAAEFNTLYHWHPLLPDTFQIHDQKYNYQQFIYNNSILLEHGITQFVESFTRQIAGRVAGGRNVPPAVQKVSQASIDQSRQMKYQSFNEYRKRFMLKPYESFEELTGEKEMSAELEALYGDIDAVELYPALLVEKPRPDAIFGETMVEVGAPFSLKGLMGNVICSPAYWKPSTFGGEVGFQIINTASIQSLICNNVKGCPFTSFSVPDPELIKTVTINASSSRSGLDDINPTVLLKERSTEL
Briefly: Inhibition of COX2. An outline of the steps: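 RAW 264.7 mouse macrophage cells were plated at 2 × 10⁵ cells/well and treated with LPS for 24 h to induce COX-2, then washed. Compounds in DMSO were added in fresh medium containing arachidonic acid for 2 h. PGE₂ released into the medium was measured by EIA, and inhibition was expressed as the mean of three experiments.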

Regarding `CSc1ccc(/C=C/C(=O)c2ccccc2O)cc1`, the viability at 10 µM in the test on RAW264.7 stood at 85%.

In test [1], `COc1c(O)cc(O)c2c(=O)cc(-c3ccccc3)oc12` [WOGONIN] returned an IC50 of 1.07 µM. Moreover, the viability at 10 µM with RAW264.7 came out at 111%.

As for `CC(=O)c1cc(C(C)=O)c2c(=O)cc(-c3ccccc3)oc2c1`, half-maximal inhibition in test [2] (IC50) was put at 2.7 µM.

Compound `COc1cc(/C=C/C(=O)c2ccccc2O)cc(OC)c1OC` showed a 50% inhibitory concentration (IC50) in test [1] of 6.2 µM. Also, the viability at 10 µM with RAW264.7 was 65%.

For the compound `O=C(/C=C/c1ccc(OC(F)(F)F)cc1)c1ccccc1O`, the viability at 10 µM in the test with RAW264.7 was found to be 87%.

With `COc1ccc(/C=C/C(=O)c2ccccc2O)cc1Br`, in the test with RAW264.7, the viability at 10 µM turned out to be 159%.

For the compound `COc1ccc(/C=C/C(=O)c2ccccc2O)cc1OCc1ccccc1`, the viability at 10 µM in the test with RAW264.7 amounted to 102%.

Take `O=C(/C=C/c1cccc(Br)c1)c1ccccc1O`: the viability at 10 µM in the test on RAW264.7 is 90%.

Take `O=C(/C=C/c1ccc(Cl)cc1)c1ccccc1O`: in the test on RAW264.7, the viability at 10 µM came out at 141%.

For the compound `O=C(/C=C/c1ccc2c(c1)OCO2)c1ccccc1O`, the viability at 10 µM in the test on RAW264.7 stood at 118%.

Take `O=C(/C=C/c1ccc(Cl)c(Cl)c1)c1ccccc1O`: the viability at 10 µM in the test with RAW264.7 was determined as 155%.

Take `O=C(/C=C/c1ccc(Br)cc1)c1ccccc1O`: in the test with RAW264.7, the viability at 10 µM was found to be 162%.

In test [1], `COc1cccc(/C=C/C(=O)c2ccccc2O)c1OC` gave an IC50 of 3.8 µM. For the same compound, in the test with RAW264.7, the viability at 10 µM was found to be 93%.

Turning to `O=C(/C=C/c1ccccc1)c1ccccc1O` [2'-HYDROXYCHALCONE], the viability at 10 µM in the test on RAW264.7 was 119%.

For `O=C(/C=C/c1ccc(-c2ccccc2)cc1)c1ccccc1O`, the viability at 10 µM with RAW264.7 was 135%.

In the case of `COc1ccc(/C=C/C(=O)c2ccccc2O)c(OC)c1`, the viability at 10 µM in the test with RAW264.7 is 107%.

In the case of `COc1ccc(/C=C/C(=O)c2ccccc2O)cc1`, the viability at 10 µM with RAW264.7 came out at 115%.

In test [1], `O=C(/C=C/c1ccc(OCc2ccccc2)cc1)c1ccccc1O` had an IC50 of 4.1 µM. In addition, the viability at 10 µM with RAW264.7 came out at 99%.

As for `Cc1ccc(/C=C/C(=O)c2ccccc2O)cc1`, the viability at 10 µM with RAW264.7 came out at 152%.

For `CS(=O)(=O)Nc1ccc([N+](=O)[O-])cc1OC1CCCCC1` [NS-398], the viability at 10 µM in the test on RAW264.7 turned out to be 104%.

In turn, `O=C(/C=C/c1ccc(OCc2ccccc2)c(OCc2ccccc2)c1)c1ccccc1O` yielded a 50% inhibitory concentration (IC50) in test [1] of 4.6 µM. The viability at 10 µM with RAW264.7 was determined as 103%.
